Screening results from PubChem BioAssay.
STAT3 act: increases IL-6 driven STAT3 reporter signal; actives 0.91% (n = 190,000); activation (% of control), % at 5.6 µM; AID 871; U3A cells, IL-6 STAT3-luciferase reporter, luminescence; 100% = signal with IL-6 EC80 alone;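 active = activation above the screen-wide mean of compound activation plus 3 SD, cut at about 130% in these data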;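 note: 0% = background luminescence of wells with medium and substrate only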
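Detection: reporter luminescence signal / Assay system: STAT1-lacking human U3A cells, STAT3 luciferase reporter / Incubation: compound pre-incubation 1 h before IL-6, then 6 h stimulation at 37 °C / Control set: IL-6-only high control / Read-out: % activation relative to IL-6 control / Probe or stimulus: Interleukin-6, 33 ng/mL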
STAT3 inh: reduces IL-6 driven STAT3 reporter signal | U3A cells, IL-6 STAT3-luciferase reporter, luminescence; host cell line lacks STAT1 | actives 0.89% (n = 190,000) | inhibition, % at 5.5 µM;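 active = inhibition above the mean inhibition across all screened compounds plus 3 SD, cut at about 44% in these data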;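 note: 0% = DMSO only wells and 100% = 100 µM nifuroxazide control wells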
STAT1 inh: inhibitors of IFN-gamma induced STAT1 signaling. NIH 3T3 STAT1-luciferase reporter, luminescence. inhibition, % at 5.5 µM. actives 0.35% (n = 200,000). AID 920;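 active = inhibition above a set limit, the mean inhibition across all tested compounds plus 3 SD, cut at about 34% in these data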;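 note: 0% = IFN-gamma with DMSO and 100% = IFN-gamma with 300 µM nifuroxazide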
PERK inh: blocks human PERK kinase. Q9NZJ5. AID 1416. CHO PERK-DD fusion, SEAP luminescence translation reporter. actives 0.17% (n = 220,000). inhibition, % at 5.6 µM;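 active = inhibition above the mean inhibition of all tested compounds plus 3 SD, set separately per screening campaign, cut at about 2.9% in these data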;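 note: PERK kinase domain activated by AP20187 dimerizer at 100 nM; 0% = DMSO with dimerizer and 100% = rapamycin at 8.4 µM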
Numbers without * were called inactive; x = not tested or not shown. In the library only some 1.8% were active in any assay of this set; here they are far more common.

SMILES	STAT3 act	STAT3 inh	STAT1 inh	PERK inh
COc1ccc(-c2noc(CCCC(=O)N3CCOCC3)n2)cc1	100	5	6	1
O=c1[nH]oc2cc(Cl)ccc12	x	x	x	0
COc1ccc(CC(=O)O/N=C(\N)c2ccccn2)cc1	x	x	x	3.1*
COc1ccc(Cn2cnc([N+](=O)[O-])c2)cc1[N+](=O)[O-]	x	x	x	3.1*
Cc1ccc(S(=O)(=O)N2CCN(CC(O)c3ccccc3)CC2)cc1C (stereo not given)	108	-9	-8	2
COc1ccccc1CNC(=O)CSc1ccsc1[N+](=O)[O-]	109	-9	-41	0
COc1ccc(C2SCC(=O)N2c2nnc(C34CC5CC(CC(C5)C3)C4)s2)cc1 (stereo not given)	99	-2	-6	1
CCn1cc(CNC(=O)/C=C/c2ccc([N+](=O)[O-])cc2)cn1	96	4	0	0
CCCCc1c(C)nc2c(OC)cccc2c1SCC(=O)O	x	x	x	4.2*
CCN(CC)CCn1c2ccccc2c2cnc(N)c(C#N)c21	169*	-74	-83	-1
O=C(NC1CC1)C1=C[C@@H](c2ccc3c(c2)OCO3)C[C@@H](OCc2ccc(CO)cc2)O1	x	x	2	1
CN=C(c1ccco1)n1c(=S)nc(-c2ccco2)n(C)c1=S	135*	-36	-3	1
Cc1nc(NCc2ccco2)c2c3c(sc2n1)CCC3	167*	-76	-54	0
O=C(/C=C/Nc1ccc(Br)cc1F)c1ccco1	19	96*	81*	1
COc1ccc(CNCC(=O)Nc2ccccc2-n2cccc2)cc1	99	4	9	0
COc1ccc(-c2cc(C(=O)N/N=C/c3sccc3C)c3ccccc3n2)c(OC)c1	135*	-44	-8	-2
Cc1cc(=O)oc2ccc(OCC(=O)N3CCC(C)CC3)cc12	135*	-35	1	0
COc1ccc(C(=O)NNC(=O)c2ccccn2)cc1	18	99*	92*	1
CCN1C(=O)C(Cc2nc3ccccc3c(=O)n2-c2ccccc2)c2ccccc21 (stereo not given)	100	0	7	-1
CCSc1nnc(NC(=O)c2cccc3ccccc23)s1	90	20	0	0
CN(C)C(=S)N=Nc1[nH]c2ccccc2c1O	152*	-57	-88	-1
O=C(CN1CC(=O)Oc2ccccc21)OCC(=O)c1ccccc1	91	15	10	2.9*
CCN1CC=C2C(C#N)=C(N)C(C#N)(C#N)C(CCc3ccccc3)C2C1 (stereo not given)	141*	-40	4	0
Nc1cc(Oc2ccc(F)cc2F)cc([N+](=O)[O-])c1	95	8	4	1
Oc1ccc(-c2nccc(-c3cccs3)n2)cc1	140*	-47	-46	1
SMILES	STAT3 act	STAT3 inh	STAT1 inh	PERK inh
N/C(COc1cccc(Cl)c1)=N\NS(=O)(=O)c1ccccc1	95	8	-5	2
Cc1ccc(C(=O)c2ccc(C)cc2)cc1	99	8	-16	0
CCOc1ccc(-c2nnc(-c3cccs3)o2)cc1OCC	99	5	-26	0
O=C(O)c1cccc(-c2nnn(Cc3ccccc3)n2)c1	92	10	-15	1
O=C(O)c1cccnc1SCc1cn2cc(Cl)ccc2n1	x	x	x	3.0*
Cc1ccc(NC(=S)N(Cc2cccc(Br)c2)CC2CCC(C(=O)O)CC2)cc1Cl (stereo not given)	100	2	12	1
CN1/C(=C\C(=O)C[n+]2cccc(C(N)=O)c2)C(C)(C)c2ccccc21	102	6	0	1
COC(=O)C1=C(C)Nc2c(c(=O)n(C)c(=O)n2C)C1c1ccc(Cl)cc1 (stereo not given)	99	3	0	1
Cc1cccc(C2c3[nH]c4ccccc4c3CCN2C(=O)Cc2nc(-c3ccccc3)n[nH]2)n1 (stereo not given)	125	-23	1	-1
O=C(O)CSc1nc2ccccc2c(=O)[nH]1	94	6	8	0
CCCCN(C)CCNC(=O)c1ccc(Cn2c(=S)[nH]c3ccc(Br)cc3c2=O)cc1	106	6	-5	1
COc1cc(C2Nc3ccccc3C(=O)N2c2ccccc2)ccc1O (stereo not given)	133*	-38	-17	0
Cn1c2ccccc2c(=O)c2c(=O)n(-c3ccccc3)c(C3CCCCC3)nc21	134*	-45	0	0
